Reference: ChEMBL document CHEMBL1221389, “Fluorescent schweinfurthin B and F analogs with anti-proliferative activity” (2010)
Active and inactive are the calls of the source. No cut-off for these calls is given here.

Key:
A549 = test: Cytotoxicity against human A549 cells after 44 hrs by MTT assay; type: functional; conditions: A549, 44 h, read-out: ED50 (the source's name)
Outline: (§1)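 Exposure to compound lasted 44 h. SF-295 cells were kept in RPMI 1640 and A549 cells in F-12, each with 10% FBS, antibiotics and L-glutamine, at 37 °C and 5% CO2. Medium was then replaced with MTT-containing medium (phenol red-free RPMI for SF-295, F-12 for A549) up to 48 h total. Cells were solubilized overnight at room temperature in HCl/Triton X-100/isopropanol stop solution, and absorbance was read at 540 and 650 nm. ED50 was derived from the dose-response.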

SF-295 [1] = test: Cytotoxicity against human SF295 cells after 44 hrs by MTT assay; type: functional; conditions: SF-295, 44 h, read-out: ED50 (the source's name); outline: as §1
SF-295 [2] = test: Cellular uptake in human SF295 cells assessed as perinuclear localization at 500 nM after 24 hrs by fluorescence microscopy; type: functional, cell-based
Outline: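 SF-295 glioma cells, from NCI, grown in RPMI 1640 with 10% FBS, amphotericin B, penicillin/streptomycin and L-glutamine at 37 °C, 5% CO2. Plated on coverslips and exposed to compound at 500 nM for 24 h at about 45% confluency. Then washed three times in PBS, fixed in 4% formaldehyde for 15 min, nuclei stained with DAPI, and compound fluorescence imaged.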

Structure (SMILES) | EC50 (A549) | EC50 (SF-295 [1]) | Activity (SF-295 [2])
COc1cc(/C=C/c2cc(O)c(/C=C/c3ccc([N+](=O)[O-])cc3)c(O)c2)cc2c1O[C@]1(C)CC[C@@H](O)C(C)(C)[C@H]1C2 | 800 nM | 50 nM | –
COc1cc(/C=C/c2cc3c(c(OC)c2)O[C@]2(C)C[C@@H](O)[C@@H](O)C(C)(C)[C@H]2C3)cc(O)c1/C=C/c1ccc(N)cc1 | 3200 nM | 20 nM | –
COc1cc(/C=C/c2cc3c(c(OC)c2)O[C@]2(C)C[C@@H](O)[C@@H](O)C(C)(C)[C@H]2C3)cc(O)c1/C=C/c1ccc([N+](=O)[O-])cc1 | 700 nM | 40 nM | –
COc1cc(/C=C/c2cc3c(c(OC)c2)O[C@]2(C)CC[C@@H](O)C(C)(C)[C@H]2C3)cc(O)c1/C=C/c1ccc([N+](=O)[O-])cc1 | 2700 nM | 100 nM | Active
COc1cc(/C=C/c2cc3c(c(OC)c2)O[C@]2(C)CC[C@@H](O)C(C)(C)[C@H]2C3)cc(O)c1/C=C/c1ccc(N)cc1 | 3000 nM | 400 nM | –
COc1ccc(/C=C/c2cc(O)c(/C=C/c3ccc(N)cc3)c(OC)c2)cc1OC | > 10000 nM | > 1000 nM | –
COc1ccc(/C=C/c2cc(O)c(/C=C/c3ccc([N+](=O)[O-])cc3)c(OC)c2)cc1OC | > 10000 nM | > 1000 nM | –
